Data reported in ChEMBL document CHEMBL1121715, “New antiarrhythmic agents. 4. 1'-(Aminoalkyl)-1,2,3,4-tetrahydronaphthalene-1-spiro-3'-pyrrolidine-2',5'-dione derivatives” (J Med Chem, 1981).
“And” between values parts separate entries of the source, which are not always exact repeats. Equal entries are not always repeated.

Legend:
[1] = organism: Canis familiaris; test: (§1) The dose at which toxicity was measured.; assay type: organism-based, Canis lupus familiaris; conditions: dog, in vivo
Procedure, shortened: (§2)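 Adult female dogs (6.7–14.5 kg) had two-stage ligation of the left anterior descending coronary artery the day before testing. After control ventricular rate, % ectopic beats and mean arterial pressure were recorded, the drug (HCl salt, isotonic solution) was infused iv without anesthesia at 0.1, 0.5 or 1.0 (mg/kg)/min, mostly 0.5. Infusion continued until the arrhythmia was abolished or cardiovascular/CNS toxicity appeared. Cumulative dose is given in mmol/kg; toxicity included convulsion and P-R prolongation ≥25%.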

[2] = organism: Canis familiaris; test: (§3) Toxicity of blood level was measured; assay type: organism-based, Canis lupus familiaris; conditions: dog, in vivo
Procedure, shortened: (§4)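 In coronary-ligated conscious dogs under iv infusion, blood was sampled at toxicity. Drug was extracted with methylene chloride at pH 10.3 (ammonium citrate/ammonia) with another analogue as internal standard, then derivatized with heptafluorobutyrylimidazole. Assay was GC-FID on 3% JXR, quantified from drug/internal standard peak-height ratio against standard curves; results in μmol/mL.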

[3] = tested on: Mus musculus; test: Protection against chloroform induced arrhythmias was measured in mice after sc administration at given dose.; assay type: functional; conditions: Mus musculus, sc; read-out: ED50
Procedure, shortened: (§5)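 Groups of 10 unanesthetized mice got sc injection of drug in 0.9% saline. After 20 min observation they were placed one by one in chloroform-vapor-saturated air. When breathing stopped, the thorax was opened and the heart inspected by eye; coordinated ventricular contractions counted as protected.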

[4] = tested on: Mus musculus; test: Protection against chloroform induced arrhythmias in mice after subcutaneous administration at 100 mg/kg dose.; assay type: functional; procedure, shortened: as §5
[5] = Volume of distribution was measured at given dose of 34 umol/kg; assay type: ADME, organism-based; conditions: in vivo
Procedure, shortened: (§6)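 In dogs given iv infusions, blood samples were alkaline-extracted (pH 10.3) into methylene chloride and derivatized with heptafluorobutyrylimidazole. Concentrations were measured by GC-FID against an internal standard using standard curves. Clearance was total dose ÷ blood-level AUC (zero to infinity), and volume of distribution was clearance ÷ elimination rate constant.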

[6] = Volume of distribution was measured at given dose of 43 umol/kg; assay type: ADME, organism-based; conditions: in vivo; procedure, shortened: as §6
[7] = Maximal concentration in dogs after intravenous administration; conditions: dog, in vivo
[8] = tested on: Canis familiaris; test: as above; conditions: dog, in vivo
[9] = organism: Mus musculus; test: Percentage toxicity measured as ataxia.; assay type: organism-based; conditions: in vivo
Procedure, shortened: (§7)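 Mice (groups of 10) were dosed sc with drug in 0.9% saline and watched for 20 min for overt toxicity (ataxia, convulsions, loss of righting reflex, death) before chloroform exposure.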

[10] = Total body clearance was measured at given dose.; assay type: ADME, organism-based; conditions: in vivo
Procedure, shortened: (§8)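 Blood levels came from the iv-infused dogs, measured by GC-FID after methylene chloride extraction and heptafluorobutyryl derivatization with an internal standard. Total body clearance was total dose divided by the blood-level AUC (zero to infinity); volume of distribution was clearance divided by the elimination rate constant.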

[11] = Percentage toxicity measured as death of mice.; assay type: organism-based; set-up: concentration or dose not given beside the values; conditions: mouse, in vivo; read-out: Death
[12] = tested on: Canis familiaris; test: MABP value was measured in anesthetized dog at 0.016 dose.; assay type: functional, Canis lupus familiaris; conditions: in the assay text read “unanesthetized dog” for “anesthetized dog”
Procedure, shortened: (§9)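 Adult female dogs (6.7–14.5 kg) had the left anterior descending coronary artery ligated in two stages the day before testing. Dogs were unanesthetized. Ectopic beats (% of ventricular rate) and mean arterial pressure were read at maximal antiarrhythmic effect against the cumulative dose.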

[13] = tested on: Canis familiaris; test: Blood level was measured in anesthetized 0.047 at given dose.; assay type: functional, Canis lupus familiaris; conditions: in the assay text read “unanesthetized” for “anesthetized”
Procedure, shortened: (§10)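 Blood was sampled from unanesthetized dogs with coronary-ligation arrhythmias during iv drug infusion. Each 1 mL sample was mixed with internal standard and pH 10.3 ammonium citrate/ammonia buffer and extracted into methylene chloride. The extract was dried at 50 °C and derivatized with heptafluorobutyrylimidazole. Analysis was by GC with flame-ionization detection (3% JXR column, 220 °C). Concentration came from the drug/internal standard peak-height ratio against standard curves.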

[14] = tested on: Canis familiaris; test: % ectopic beats was measured in anesthetized dog at 0.047 dose.; assay type: functional, Canis lupus familiaris, Heart; conditions: in the assay text read “unanesthetized” for “anesthetized”; procedure, shortened: as §9
[15] = Maximal concentration in dogs after 34 umol/kg intravenous dose; conditions: dog, in vivo
[16] = tested on: Canis familiaris; test: Ventricular rate was measured in anesthetized dog at 0.047 dose; assay type: functional, Canis lupus familiaris, Heart; conditions: in the assay text read “unanesthetized dog” for “anesthetized dog”; procedure, shortened: as §2
[17] = organism: Canis familiaris; test: as §1; assay type: organism-based, Canis lupus familiaris; conditions: dog, in vivo; procedure, shortened: as §2; remark: listed apart in the source
[18] = organism: Canis familiaris; test: (§11) Maximum dose of the Compound; assay type: functional, Canis lupus familiaris; procedure, shortened: as §2
[19] = organism: Mus musculus; test: Percentage toxicity measured as convulsions.; assay type: organism-based; conditions: in vivo; procedure, shortened: as §7
[20] = tested on: Canis familiaris; test: Blood level was measured in anesthetized dog at 0.016d ose.; assay type: functional, Canis lupus familiaris; conditions: in the assay text read “unanesthetized” for “anesthetized”; procedure, shortened: as §10
[21] = organism: Canis familiaris; test: as §11; assay type: ADME, organism-based, Canis lupus familiaris; conditions: dog, in vivo; procedure, shortened: as §2
[22] = tested on: Canis familiaris; test: MABP value was measured in anesthetized dog at 0.047 dose.; assay type: functional, Canis lupus familiaris; conditions: in the assay text read “unanesthetized dog” for “anesthetized dog”; procedure, shortened: as §2
[23] = organism: Canis familiaris; test: as §3; assay type: organism-based, Canis lupus familiaris; conditions: dog, in vivo; procedure, shortened: as §4; remark: listed apart in the source
[24] = tested on: Canis familiaris; test: Ventricular rate was measured in anesthetized dog at 0.016 dose; assay type: functional, Canis lupus familiaris, Heart; conditions: in the assay text read “unanesthetized dog” for “anesthetized dog”; procedure, shortened: as §2
[25] = organism: Mus musculus; test: Percentage toxicity measured as loss of righting reflex.; assay type: organism-based; conditions: in vivo; procedure, shortened: as §7
[26] = Volume of distribution was measured at given dose of 81 umol/kg; assay type: ADME, organism-based; conditions: in vivo; procedure, shortened: as §6
[27] = tested on: Canis familiaris; test: % ectopic beats was measured in anesthetized dog at 0.016 dose.; assay type: functional, Canis lupus familiaris, Heart; conditions: in the assay text read “unanesthetized” for “anesthetized”; procedure, shortened: as §9
[28] = tested on: Mus musculus; test: Protection against chloroform induced arrhythmias was measured in mice after sc administration at given dose; assay type: functional; procedure, shortened: as §5
[29] = tested on: Canis familiaris; test: % ectopic beats was measured in unanesthetized dog at 0.004 dose
[30] = Volume of distribution was measured at given dose of 25 umol/kg; assay type: ADME, organism-based; conditions: in vivo; procedure, shortened: as §6
[31] = tested on: Canis familiaris; test: MABP value was measured in anesthetized dog at given dose; assay type: functional, Canis lupus familiaris
[32] = organism: Canis familiaris; test: (§12) Total dose of the compound; assay type: functional, Canis lupus familiaris; procedure, shortened: as §2
[33] = tested on: Canis familiaris; test: Ventricular rate was measured in anesthetized dog at 0.004 dose; assay type: functional, Canis lupus familiaris, Heart; conditions: in the assay text read “unanesthetized dog” for “anesthetized dog”; procedure, shortened: as §2
[34] = Total body clearance was measured at given dose; assay type: ADME; procedure, shortened: as §8
[35] = tested on: Canis familiaris; test: Ventricular rate was measured in anesthetized dog at 0.014 dose; assay type: functional, Canis lupus familiaris, Heart; conditions: in the assay text read “unanesthetized dog” for “anesthetized dog”; procedure, shortened: as §2
[36] = tested on: Canis familiaris; test: % ectopic beats was measured in anesthetized dog at 0.014 dose; assay type: functional, Canis lupus familiaris, Heart; conditions: in the assay text read “unanesthetized” for “anesthetized”; procedure, shortened: as §9
[37] = organism: Canis familiaris; test: Ventricular rate was measured in […] at 0.028 dose; assay type: functional, Canis lupus familiaris, Heart; procedure, shortened: as §2
[38] = organism: Canis familiaris; test: Blood level was measured in […] at 0.004 dose; assay type: functional, Canis lupus familiaris
[39] = Maximal concentration in dogs after 29 umol/kg intravenous dose; conditions: dog, in vivo
[40] = organism: Canis familiaris; test: as §12; assay type: functional, Canis lupus familiaris; procedure, shortened: as §2; remark: listed apart in the source
[41] = Volume of distribution was measured at given dose of 29 umol/kg; assay type: ADME, organism-based; conditions: in vivo; procedure, shortened: as §6
[42] = tested on: Canis familiaris; test: % ectopic beats was measured in anesthetized dog at 0.028 dose; assay type: functional, Canis lupus familiaris, Heart; conditions: in the assay text read “unanesthetized” for “anesthetized”; procedure, shortened: as §9
[43] = tested on: Canis familiaris; test: Blood level was measured in anesthetized dog at 0.014 dose; assay type: functional, Canis lupus familiaris

`CCN(CC)CCCCN1C(=O)CC2(CCCc3ccc(OC)cc32)C1=O` (stereo unspecified) gave a Cumulative dose [1] of 0.02, a Blood level [2] of 18 µM and an ED50 [3] of 130 µmol/kg. For the same compound, the Protection [4] was 80%, the Vd [5] was 2.64 L/kg and the Vd [6] was 2.47 L/kg. For the same compound, the Cmax [7] was 29 µM, the Cmax [8] was 20 µM and the Ataxia [9] was 0%. The ClB [10] was 8.22 mL/min/kg and 12.8 mL/min/kg, the clearance ([10]; ClB) was 10.4 mL/min/kg and the mortality [11] was 0%. It also gave an MABP [12] of 95 mmHg, a Blood level [13] of 0.02 uM ml-1 and an Etopic beats [14] of 0%. The Cmax [15] was 12 µM, the Ventricular rate [16] was 165 beats min-1 and the Cumulative dose [17] was 0.081. The Dose [18] was 81 µM/kg and 43 µM/kg, the Convulsion [19] was 0% and the Blood level [20] was 0.011 uM ml-1. For the same compound, the Dose [21] was 34 µM/kg, the MABP [22] was 100 mmHg and the Blood level [23] was 0.029 uM ml-1. For the same compound, the Ventricular rate [24] was 147 beats min-1, the “Loss of righting reflex” value [25] was 0% and the Vd [26] was 3.41 L/kg. For the same compound, the Etopic beats [27] was 1%.

`CCN(CC)CCCN1C(=O)CC2(CCCc3ccc(O)cc32)C1=O` (stereo unspecified) showed an ED50 [28] of 90 µmol/kg, an Ectopic beats [29] of 3% and a Vd [30] of 1.58 L/kg. For the same compound, the Protection [4] was 80%, the Cmax [7] was 31 µM and the Ataxia [9] was 0%. For the same compound, the MABP [31] was 85 mmHg and 125 mmHg, the Dose [32] was 29 µM/kg and the mortality [11] was 0%. It also gave a Ventricular rate [33] of 168 beats min-1, a ClB [34] of 6.06 mL/min/kg and a clearance ([34]; ClB) of 3.81 mL/min/kg. The Ventricular rate [35] was 150 beats min-1, the Etopic beats [36] was 0% and the Convulsion [19] was 0%. For the same compound, the Ventricular rate [37] was 153 beats min-1, the Blood level [38] was 0.019 uM ml-1 and the Cmax [39] was 15 µM. The “Loss of righting reflex” value [25] was 0%, the Dose [40] was 25 µM/kg and the Vd [41] was 1.6 L/kg. For the same compound, the Etopic beats [42] was 6% and the Blood level [43] was 0.01 uM ml-1.
